How the values were obtained:
[1] = target: GABA-A receptor; anion channel (Homo sapiens) (UniProt P14867+P47870+P18507+P28472+P48169+Q99928+Q9UN88+P34903+O00591+O14764+Q8N1C3+P18505+P78334+P47869+P31644+Q16445); assay: Percent inhibition [3H]Ro-151788 binding to Benzodiazepine receptor from bovine brain membrane at 10 uM; conditions: Bos taurus, target entry is the homologue from another species
[2] = target: GABA-A receptor; anion channel; set-up: species or system Bos taurus
Mus musculus [3] = assay: Percent anticonvulsant activity against pentylenetetrazole (PTZ)-induced attacks at 10 mg/kg peroral dose; type: functional; conditions: route oral
Procedure, shortened: (§1)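 Male CD-1 mice dosed po in 1% carboxymethylcellulose, 30 min before PTZ (90 mg/kg sc, in 0.9% saline). Occurrence of clonic generalized convulsions noted over 30 min; χ² analysis vs control mice.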

Mus musculus [4] = assay: Motor coordination of mouse as number of falls in 30 sec was reported after 10 mg/kg peroral dose using rotarod test; type: functional; conditions: route oral
Procedure, shortened: (§2)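 Male CD-1 mice are dosed po in 1% CMC (flumazenil ip). Falls from a rota rod turning at 24 rpm are counted over 30 s, 25 min after drug administration, and compared with vehicle-treated mice. Means ± SEM.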

Mus musculus [5] = assay: Anxiolytic activity in mice using light-dark box and % time spent in light was reported at 100 mg/kg peroral dose; type: functional; conditions: route oral
Procedure, shortened: (§3)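 Male CD-1 mice (22–24 g) given drug po in 1% carboxymethylcellulose (10 mL/kg). Each mouse placed in the centre of the lighted area facing away from the dark compartment and allowed to explore for 5 min; time spent in the illuminated side and number of transfers between compartments recorded. Tests run between 10:00 and 15:00.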

Mus musculus [6] = assay: Motor coordination of mouse as number of falls in 30 sec was reported after 100 mg/kg peroral dose using rotarod test; type: functional; conditions: route oral
Procedure, shortened: (§4)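 Male CD-1 mice dosed po (suspension in 1% carboxymethylcellulose, 10 mL/kg). Rota rod turning at 24 rpm; falls from the rod counted over 30 s, 25 min after drug administration.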

Mus musculus [7] = assay: Anxiolytic activity in mice using light-dark box and no. of transfers between compartments were reported at 100 mg/kg peroral dose; type: functional; conditions: route oral; procedure, shortened: as §3
Mus musculus [8] = assay: Percent anticonvulsant activity against pentylenetetrazole (PTZ)-induced attacks at 100 mg/kg peroral dose; type: functional; conditions: route oral; procedure, shortened: as §1
Mus musculus [9] = assay: Anxiolytic activity in mice using light-dark box and % time spent in light was reported at 30 mg/kg peroral dose; type: functional; conditions: route oral; procedure, shortened: as §3
Mus musculus [10] = assay: Anxiolytic activity in mice using light-dark box and no. of transfers between compartments were reported at 30 mg/kg peroral dose; type: functional; conditions: route oral; procedure, shortened: as §3
Mus musculus [11] = assay: Percent anticonvulsant activity against pentylenetetrazole (PTZ)-induced attacks at 3 mg/kg peroral dose; type: functional; conditions: route oral; procedure, shortened: as §1
Mus musculus [12] = assay: Motor coordination of mouse as number of falls in 30 sec was reported after 1 mg/kg peroral dose using rotarod test; type: functional; conditions: route oral; procedure, shortened: as §2
Mus musculus [13] = assay: Anxiolytic activity in mice using light-dark box and no. of transfers between compartments were reported at 3 mg/kg peroral dose; type: functional; conditions: route oral; procedure, shortened: as §3
Mus musculus [14] = assay: Anxiolytic activity in mice using light-dark box and no. of transfers between compartments were reported at 0.3 mg/kg peroral dose; type: functional; conditions: route oral
Procedure, shortened: (§5)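 Light-dark box in male CD-1 mice. Ligands are given po in 1% CMC, flumazenil ip. Each mouse is placed in the centre of the lit area facing away from the dark one and explores for 5 min. Time in the illuminated side and number of transfers between compartments are recorded. Means ± SEM.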

Mus musculus [15] = assay: Motor coordination of mouse as number of falls in 30 sec was reported after 0.3 mg/kg peroral dose using rotarod test; type: functional; conditions: route oral; procedure, shortened: as §2
Mus musculus [16] = assay: Anxiolytic activity in mice using light-dark box and no. of transfers between compartments were reported at 1 mg/kg peroral dose; type: functional; conditions: route oral; procedure, shortened: as §5
[17] = Anticonvulsant activity electroshock induced convulsions and % lethality obtained at dose of 10 mg/kg; conditions: mouse, in vivo
Mus musculus [18] = assay: Anxiolytic activity in mice using light-dark box and % time spent in light was reported at 1 mg/kg peroral dose; type: functional; conditions: route oral; procedure, shortened: as §5
[19] = Displacement of [3H]Ro-151788 from rat GABA-A receptor alpha-5-beta-3-gamma-2 subunits expressed in HEK293 cells; type: cell-based
Procedure, shortened: (§6)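 Recombinant rat GABA-A subtypes are stably expressed in HEK293 cells grown in MEM/EBSS with 10% FCS at 37 °C. Membranes are made in 10 mM potassium phosphate pH 7.4 and resuspended with 100 mM KCl. Incubation uses 1–2 nM [3H]Ro15-1788 with compound at 10^-9–10^-5 M (≥6 concentrations), 1 h at 4 °C. […] Ki comes from Cheng–Prusoff, n=5, in triplicate.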

Mus musculus [20] = assay: Motor coordination of mouse as number of falls in 30 sec was reported after 3 mg/kg peroral dose using rotarod test; type: functional; conditions: route oral; procedure, shortened: as §4
[21] = Displacement of [3H]-Ro-15-1788 from rat GABA-A receptor alpha-2-beta-2-gamma-2 subunits expressed in HEK293 cells; type: cell-based; procedure, shortened: as §6
Mus musculus [22] = assay: Percent anticonvulsant activity against pentylenetetrazole (PTZ)-induced attacks at 1 mg/kg peroral dose; type: functional; conditions: route oral
Procedure, shortened: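 Male CD-1 mice are dosed po in 1% CMC (flumazenil ip). PTZ (90 mg/kg sc, in 0.9% saline) is injected 30 min later. Clonic generalized convulsions are scored over 30 min, with % protection compared with controls by χ2 analysis.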

Mus musculus [23] = assay: Anxiolytic activity in mice using light-dark box and % time spent in light was reported at 3 mg/kg peroral dose; type: functional; conditions: route oral; procedure, shortened: as §3
Mus musculus [24] = assay: Anxiolytic activity in mice using light-dark box and no. of transfers between compartments were reported at 10 mg/kg peroral dose; type: functional; conditions: route oral; procedure, shortened: as §3
Mus musculus [25] = assay: Percent anticonvulsant activity against pentylenetetrazole (PTZ)-induced attacks at 30 mg/kg peroral dose; type: functional; conditions: route oral; procedure, shortened: as §1
Mus musculus [26] = assay: Anxiolytic activity in mice using light-dark box and % time spent in light was reported at 10 mg/kg peroral dose; type: functional; conditions: route oral; procedure, shortened: as §3
Mus musculus [27] = assay: Motor coordination of mouse as number of falls in 30 sec was reported after 30 mg/kg peroral dose using rotarod test; type: functional; conditions: route oral; procedure, shortened: as §4

Work on `O=C(Cc1cnn2c1n[n+]([O-])c1ccc(Cl)cc12)OCc1ccsc1` yielded an inhibition [1] of 45%.
Work on `O=C(Cc1cnn2c1n[n+]([O-])c1ccc(Cl)cc12)Oc1ccccc1` yielded an inhibition [1] of 79%.
In the case of `CC(OC(=O)c1cnn2c1n[n+]([O-])c1ccc(Cl)cc12)c1ccccc1` (centres undefined), the inhibition [1] is reported as 95% and the Ki [2] is reported as 138 nM.
With `CC(C)OC(=O)c1cnn2c1n[n+]([O-])c1ccc(Cl)cc12` the inhibition [1] was 97% and the Ki [2] was 272 nM.
Work on `CN1C(=O)CN=C(c2ccccc2)c2cc(Cl)ccc21.O=C(OCc1ccoc1)c1cnn2c1n[n+]([O-])c1ccc(Cl)cc12` yielded an Activity (Mus musculus [3]) of 88.9% and a No. of falls (Mus musculus [4]) of 0.44.
In the case of `CCOC(=O)c1ncn2c1CN(C)C(=O)c1cc(F)ccc1-2.CN1C(=O)CN=C(c2ccccc2)c2cc(Cl)ccc21`, the Activity (Mus musculus [5]) is reported as 107%, the No. of falls (Mus musculus [6]) is reported as 0.4 and the No. of transfers (Mus musculus [7]) is reported as 15.6. The Activity (Mus musculus [8]) was 20%, the Activity (Mus musculus [9]) was 154.8% and the No. of transfers (Mus musculus [10]) was 23.
`O=C(Cc1cnn2c1n[n+]([O-])c1ccc(Cl)cc12)OCc1ccccc1` showed an inhibition [1] of 32%.
Compound `COc1ccccc1COC(=O)C1C=NN2c3cc(Cl)ccc3[N+]([O-])=NC12` (centres undefined) has an inhibition [1] of 100% and a Ki [2] of 1 nM.
`O=C(OCc1ccncc1)c1cnn2c1n[n+]([O-])c1ccc(Cl)cc12` showed an inhibition [1] of 100% and a Ki [2] of 44 nM.
Compound `CCOC(=O)c1ncn2c1CN(C)C(=O)c1cc(F)ccc1-2.O=C(OCc1cccs1)c1cnn2c1n[n+]([O-])c1ccc(Cl)cc12` has an Activity (Mus musculus [5]) of 124.08% and a No. of transfers (Mus musculus [7]) of 23.
For `O=C(CC1C=NN2c3cc(Cl)ccc3[N+]([O-])=NC12)Oc1ccccc1Cl` (centres undefined), the inhibition [1] was 87% and the Ki [2] was 489 nM.
Compound `CN1C(=O)CN=C(c2ccccc2)c2cc(Cl)ccc21` [DIAZEPAM] has an Activity (Mus musculus [11]) of 100%, a No. of falls (Mus musculus [12]) of 0.78 and a No. of transfers (Mus musculus [13]) of 16.5. It also gave a No. of transfers (Mus musculus [14]) of 22, a No. of falls (Mus musculus [15]) of 0.39 and a No. of transfers (Mus musculus [16]) of 23.2. The mortality [17] was 0%, the Activity (Mus musculus [18]) was 159.3% and the Ki [19] was 9.8 nM. The No. of falls (Mus musculus [20]) was 1.6, the Ki [21] was 7.8 nM and the Activity (Mus musculus [22]) was 93.8%. It also gave an Activity (Mus musculus [23]) of 243.2%.
Compound `COc1ccccc1COC(=O)c1cnn2c1nnc1ccc(Cl)cc12` has an inhibition [1] of 97% and a Ki [2] of 1.7 nM.
Work on `O=C(OCc1ccoc1)c1cnn2c1n[n+]([O-])c1ccc(Cl)cc12` yielded an Activity (Mus musculus [3]) of 20%, an Activity (Mus musculus [5]) of 127.18% and a No. of falls (Mus musculus [6]) of 0.18. It also gave an Activity (Mus musculus [11]) of 0%, a No. of transfers (Mus musculus [24]) of 16.57 and an Activity (Mus musculus [25]) of 30%. The Activity (Mus musculus [26]) was 118.95%, the No. of transfers (Mus musculus [7]) was 19.7 and the Activity (Mus musculus [8]) was 36.4%. For the same compound, the No. of falls (Mus musculus [27]) was 0.1, the No. of falls (Mus musculus [4]) was 0.2 and the No. of falls (Mus musculus [20]) was 0.14. For the same compound, the Activity (Mus musculus [9]) was 132.27%, the Ki [2] was 11.4 nM and the No. of transfers (Mus musculus [10]) was 20.4.
In the case of `O=C(OCc1ccsc1)c1cnn2c1n[n+]([O-])c1ccc(Cl)cc12`, the inhibition [1] is reported as 97%.

Reference: ChEMBL document CHEMBL1135690, “Benzodiazepine receptor ligands. 7. Synthesis and pharmacological evaluation of new 3-esters of the 8-chloropyrazolo[5,1-c][1,2,4]benzotriazine 5-oxide. 3-(2-Thienylmethoxycarbonyl) derivative: an anxioselective agent in rodents” (J Med Chem, 2002)
